Data published in ChEMBL document CHEMBL3272035, “(Vinylaryloxy)acetic acids. A new class of diuretic agents. 1. (Diacylvinylaryloxy)acetic acids” (J Med Chem, 1976).

Key:
Canis familiaris [1] = test: Diuretic activity in mongrel dog anesthetized with sodium pentobarbital assessed as urine volume at 25 mg/kg, iv measured after 15 to 45 mins post dose (reference value: 1 to 4 ml/min); type: functional, Canis lupus familiaris
Canis familiaris [2] = test: Diuretic activity in mongrel dog anesthetized with sodium pentobarbital assessed as urine K+ level at 1 mg/kg, iv measured after 15 to 45 mins post dose (reference value: 5 to 104 uequiv/min); type: functional, Canis lupus familiaris
Canis familiaris [3] = test: Diuretic activity in mongrel dog anesthetized with sodium pentobarbital assessed as urine volume at 1 mg/kg, iv measured after 15 to 45 mins post dose (reference value: 1 to 4 ml/min); type: functional, Canis lupus familiaris
Canis familiaris [4] = test: Diuretic activity in mongrel dog anesthetized with sodium pentobarbital assessed as urine Na+ level at 1 mg/kg, iv measured after 15 to 45 mins post dose (reference value: 4 to 82 uequiv/min); type: functional, Canis lupus familiaris
Canis familiaris [5] = test: Diuretic activity in mongrel dog anesthetized with sodium pentobarbital assessed as urine K+ level at 10 mg/kg, iv measured after 15 to 45 mins post dose (reference value: 5 to 104 uequiv/min); type: functional, Canis lupus familiaris
Canis familiaris [6] = test: Diuretic activity in mongrel dog anesthetized with sodium pentobarbital assessed as urine Cl- level at 10 mg/kg, iv measured after 15 to 45 mins post dose (reference value: 2 to 64 uequiv/min); type: functional, Canis lupus familiaris
Canis familiaris [7] = test: Diuretic activity in mongrel dog anesthetized with sodium pentobarbital assessed as urine Na+ level at 10 mg/kg, iv measured after 15 to 45 mins post dose (reference value: 4 to 82 uequiv/min); type: functional, Canis lupus familiaris
Canis familiaris [8] = test: Diuretic activity in mongrel dog anesthetized with sodium pentobarbital assessed as urine volume at 10 mg/kg, iv measured after 15 to 45 mins post dose (reference value: 1 to 4 ml/min); type: functional, Canis lupus familiaris
Canis familiaris [9] = test: Diuretic activity in mongrel dog anesthetized with sodium pentobarbital assessed as urine Cl- level at 1 mg/kg, iv measured after 15 to 45 mins post dose (reference value: 2 to 64 uequiv/min); type: functional, Canis lupus familiaris
Canis familiaris [10] = test: Diuretic activity in mongrel dog […] assessed as urine K+ level per 6 hrs at 3 mg/kg, po as gelatin capsules relative to control; type: functional, Canis lupus familiaris
Summary of the method: (§1)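 Conscious trained female mongrel dogs (8–10 kg), fasted overnight after 100 ml water the day before. On test day 250 ml water orally, then 500 ml 1 h later. Bladder emptied 1 h afterwards and compound or placebo given in gelatin capsules. Voided urine from metabolism cages pooled with catheter urine at 6 h; volume and Na+, K+, Cl− measured; geometric means.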

Canis familiaris [11] = test: Diuretic activity in mongrel dog assessed as urine Cl- level per 6 hrs at 1 mg/kg, po as gelatin capsules relative to control
[12] = Half life of the compound in DMF-phosphate buffer at pH 7.4 at 25 degC assessed as SH binding in presence of mercaptoacetic acid; type: physicochemical; conditions: DMF-phosphate buffer with mercaptoacetic acid
Summary of the method: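 Minutes for half of a standard amount of compound to react with excess mercaptoacetic acid in DMF-phosphate buffer, pH 7.4, 25°.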

Canis familiaris [13] = test: Diuretic activity in mongrel dog assessed as urine K+ level per 6 hrs at 1 mg/kg, po as gelatin capsules relative to control
Canis familiaris [14] = test: Diuretic activity in mongrel dog assessed as urine volume per 6 hrs at 1 mg/kg, po as gelatin capsules relative to control
Canis familiaris [15] = test: Diuretic activity in mongrel dog […] assessed as urine volume per 6 hrs at 3 mg/kg, po as gelatin capsules relative to control; type: functional, Canis lupus familiaris; summary of the method: as §1
Canis familiaris [16] = test: Diuretic activity in mongrel dog […] assessed as urine Cl- level per 6 hrs at 3 mg/kg, po as gelatin capsules relative to control; type: functional, Canis lupus familiaris; summary of the method: as §1
Canis familiaris [17] = test: Diuretic activity in mongrel trained conscious dog assessed as urine Na+ level per 6 hrs at 1 mg/kg, po as gelatin capsules relative to control
Canis familiaris [18] = test: Diuretic activity in mongrel dog […] assessed as urine Na+ level per 6 hrs at 3 mg/kg, po as gelatin capsules relative to control; type: functional, Canis lupus familiaris; summary of the method: as §1
Canis familiaris [19] = test: Diuretic activity in mongrel dog anesthetized with sodium pentobarbital assessed as urine volume at 0.1 mg/kg, iv measured after 15 to 45 mins post dose (reference value: 1 to 4 ml/min); type: functional, Canis lupus familiaris
Canis familiaris [20] = test: Diuretic activity in mongrel dog assessed as urine Cl- level per 6 hrs at 1.27 mg/kg, po as gelatin capsules relative to control
Canis familiaris [21] = test: Diuretic activity in mongrel dog anesthetized with sodium pentobarbital assessed as urine Cl- level at 0.1 mg/kg, iv measured after 15 to 45 mins post dose (reference value: 2 to 64 uequiv/min); type: functional, Canis lupus familiaris
Canis familiaris [22] = test: Diuretic activity in mongrel trained conscious dog assessed as urine K+ level per 6 hrs at 0.4 mg/kg, po as gelatin capsules relative to control
Canis familiaris [23] = test: Diuretic activity in mongrel trained conscious dog assessed as urine volume per 6 hrs at 0.4 mg/kg, po as gelatin capsules relative to control
Canis familiaris [24] = test: Diuretic activity in mongrel trained conscious dog assessed as urine Cl- level per 6 hrs at 0.4 mg/kg, po as gelatin capsules relative to control
Canis familiaris [25] = test: Diuretic activity in mongrel dog anesthetized with sodium pentobarbital assessed as urine K+ level at 0.1 mg/kg, iv measured after 15 to 45 mins post dose (reference value: 5 to 104 uequiv/min); type: functional, Canis lupus familiaris
Canis familiaris [26] = test: Diuretic activity in mongrel dog anesthetized with sodium pentobarbital assessed as urine Na+ level at 0.1 mg/kg, iv measured after 15 to 45 mins post dose (reference value: 4 to 82 uequiv/min); type: functional, Canis lupus familiaris
Canis familiaris [27] = test: Diuretic activity in mongrel trained conscious dog assessed as urine Na+ level per 6 hrs at 0.4 mg/kg, po as gelatin capsules relative to control
Canis familiaris [28] = test: Diuretic activity in mongrel dog […] assessed as urine volume per 6 hrs at 1.27 mg/kg, po as gelatin capsules relative to control; type: functional, Canis lupus familiaris; summary of the method: as §1
Canis familiaris [29] = test: Diuretic activity in mongrel dog assessed as urine Na+ level per 6 hrs at 1.27 mg/kg, po as gelatin capsules relative to control
Canis familiaris [30] = test: Diuretic activity in mongrel dog assessed as urine K+ level per 6 hrs at 1.27 mg/kg, po as gelatin capsules relative to control
Canis familiaris [31] = test: Diuretic activity in mongrel dog anesthetized with sodium pentobarbital assessed as urine Na+ level at 25 mg/kg, iv measured after 15 to 45 mins post dose (reference value: 4 to 82 uequiv/min); type: functional, Canis lupus familiaris
Canis familiaris [32] = test: Diuretic activity in mongrel dog anesthetized with sodium pentobarbital assessed as urine K+ level at 25 mg/kg, iv measured after 15 to 45 mins post dose (reference value: 5 to 104 uequiv/min); type: functional, Canis lupus familiaris

Compound | Activity (Canis familiaris [2]) | Activity (Canis familiaris [3]) | Activity (Canis familiaris [4]) | Activity (Canis familiaris [5]) | Activity (Canis familiaris [7]) | Activity (Canis familiaris [8]) | Activity (Canis familiaris [9]) | also measured
CC(=O)C(=Cc1cc(OCC(=O)O)ccc1Cl)C(C)=O | – | – | – | – | – | – | – | Activity (Canis familiaris [1]): 1 mL/min
CC(=O)C(=Cc1ccc(OCC(=O)O)cc1Cl)C(C)=O | 232 uEq/min | 11 mL/min | 1318 uEq/min | – | – | – | – | –
O=C(O)COc1ccc(C=C2C(=O)c3ccccc3C2=O)c(Cl)c1Cl | – | – | – | 44 uEq/min | 118 uEq/min | 2 mL/min | – | Activity (Canis familiaris [6]): 29 uEq/min
CCC(=O)/C(=C/c1ccc(OCC(=O)O)c(Cl)c1Cl)C(C)=O | 13 uEq/min | 16 mL/min | 2025 uEq/min | – | – | – | 1936 uEq/min | –
C=C(CC)C(=O)c1ccc(OCC(=O)O)c(Cl)c1Cl [ETHACRYNIC ACID] | 52 uEq/min | 6 mL/min | 188 uEq/min | 194 uEq/min | 2989 uEq/min | 22 mL/min | 244 uEq/min | Activity (Canis familiaris [10]): 7 milliequivalent; Activity (Canis familiaris [6]): 3324 uEq/min; Activity (Canis familiaris [11]): 26 milliequivalent; half-life [12]: < 1 min; Activity (Canis familiaris [13]): 5 milliequivalent; Activity (Canis familiaris [14]): 560 mL; Activity (Canis familiaris [15]): 571 mL; Activity (Canis familiaris [16]): 42 milliequivalent; Activity (Canis familiaris [17]): 21 milliequivalent; Activity (Canis familiaris [18]): 37 milliequivalent
CCC(=O)C(=Cc1ccc(OCC(=O)O)c(Cl)c1Cl)C(=O)CC | 68 uEq/min | 7 mL/min | 676 uEq/min | – | – | – | – | –
CC(=O)C(=Cc1cc(Cl)ccc1OCC(=O)O)C(C)=O | – | – | – | 20 uEq/min | 94 uEq/min | 2 mL/min | – | –
CC(=O)C(=Cc1ccc(OCC(=O)O)c2ccccc12)C(C)=O | 104 uEq/min | 4 mL/min | 393 uEq/min | – | – | – | – | –
CC(=O)C(=Cc1ccc(OCC(=O)O)cc1)C(C)=O | – | – | – | 106 uEq/min | 336 uEq/min | 4 mL/min | – | –
CC(=O)C(C(C)=O)C(SCC(=O)O)c1ccc(OCC(=O)O)c(Cl)c1Cl (stereo unspecified) | 178 uEq/min | 4 mL/min | 1569 uEq/min | – | – | – | 1628 uEq/min | Activity (Canis familiaris [19]): 13 mL/min; Activity (Canis familiaris [20]): 34 milliequivalent; Activity (Canis familiaris [21]): 1991 uEq/min; Activity (Canis familiaris [22]): 3 milliequivalent; Activity (Canis familiaris [23]): 575 mL; Activity (Canis familiaris [24]): 8 milliequivalent; Activity (Canis familiaris [25]): 173 uEq/min; Activity (Canis familiaris [26]): 1424 uEq/min; Activity (Canis familiaris [27]): 7 milliequivalent; Activity (Canis familiaris [28]): 750 mL; Activity (Canis familiaris [29]): 27 milliequivalent; Activity (Canis familiaris [30]): 6 milliequivalent
CC(=O)C(C(C)=O)C(SCCO)c1ccc(OCC(=O)O)c(Cl)c1Cl (stereo unspecified) | 80 uEq/min | 5 mL/min | 405 uEq/min | – | – | – | 447 uEq/min | –
CC(=O)C(=Cc1ccc(OCC(=O)O)c(Cl)c1Cl)C(C)=O | 104 uEq/min | 19 mL/min | – | – | – | – | – | Activity (Canis familiaris [19]): 9 mL/min; Activity (Canis familiaris [22]): 6 milliequivalent; Activity (Canis familiaris [23]): 762 mL; Activity (Canis familiaris [25]): 87 uEq/min; Activity (Canis familiaris [26]): 984 uEq/min; Activity (Canis familiaris [13]): 7 milliequivalent; Activity (Canis familiaris [14]): 492 mL; Activity (Canis familiaris [17]): 30 milliequivalent
CSC(c1ccc(OCC(=O)O)c(Cl)c1Cl)C(C(C)=O)C(C)=O (stereo unspecified) | 78 uEq/min | 6 mL/min | 571 uEq/min | – | – | – | 565 uEq/min | –
CC(=O)C(=Cc1ccc(OC(C)C(=O)O)c(Cl)c1Cl)C(C)=O (stereo unspecified) | 71 uEq/min | 8 mL/min | 847 uEq/min | – | – | – | – | –
CC(=O)C(=Cc1cc(Cl)cc(Cl)c1OCC(=O)O)C(C)=O | – | – | – | – | – | – | – | Activity (Canis familiaris [31]): 244 uEq/min; Activity (Canis familiaris [32]): 50 uEq/min; Activity (Canis familiaris [1]): 3 mL/min
CC(=O)C(C(C)=O)C(Sc1ccccc1C(=O)O)c1ccc(OCC(=O)O)c(Cl)c1Cl (stereo unspecified) | 124 uEq/min | 7 mL/min | 802 uEq/min | – | – | – | 913 uEq/min | –
CC(=O)C(=Cc1ccc(OCC(=O)O)c(C)c1C)C(C)=O | 58 uEq/min | – | – | – | – | – | – | –
CC(=O)/C(=C\c1ccc(OCC(=O)O)c(Cl)c1Cl)C(=O)c1ccccc1 | – | – | – | 105 uEq/min | 583 uEq/min | 6 mL/min | – | –
O=C(O)COc1ccc(C=C2C(=O)C=CC2=O)c(Cl)c1Cl | – | – | – | 94 uEq/min | 213 uEq/min | 4 mL/min | – | –
CC(=O)C(Cc1ccc(OCC(=O)O)c(Cl)c1Cl)C(C)=O | – | – | – | 35 uEq/min | 198 uEq/min | 3 mL/min | – | Activity (Canis familiaris [6]): 241 uEq/min
